Reference: ChEMBL document CHEMBL1781968, “δ-Carbolines and their ring-opened analogs: synthesis and evaluation against fungal and bacterial opportunistic pathogens” (Eur J Med Chem, 2011)
≈ marks a conversion by molar mass, not a printed value.

Columns and labels:
Staphylococcus aureus [1] = assay: Antibacterial activity against Staphylococcus aureus ATCC 29213 by NCCLS method; format: functional, organism-based
Outline: (§1)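 Broth microdilution (modified NCCLS). Samples in DMSO serially diluted in 0.9% saline, tested in duplicate, highest final concentration 20 μg/mL. Inoculum matched to 0.5 McFarland standard by absorbance at 630 nm, then diluted in cation-adjusted Mueller–Hinton broth. Growth, solvent and medium controls on each plate. Absorbance at 530 nm read before and after incubation. IC50 taken from percent growth versus concentration plot; MIC is lowest concentration with no detectable growth; MBC is lowest concentration killing the organism.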

Staphylococcus aureus [2] = assay: Antibacterial activity against methicillin-resistant Staphylococcus aureus ATCC 33591 by NCCLS method; format: functional, organism-based; outline: as §1
Escherichia coli = assay: Antibacterial activity against Escherichia coli by NCCLS method; format: functional, organism-based
Outline: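 Modified NCCLS broth microdilution. DMSO-dissolved samples serially diluted in 0.9% saline, tested in duplicate, final concentrations starting at 20 μg/mL. Inoculum set to 0.5 McFarland (absorbance 630 nm) and diluted in cation-adjusted Mueller–Hinton broth. Growth, solvent and medium controls on each plate. Read at 530 nm before and after incubation. IC50 from percent growth versus concentration. MIC is lowest concentration with no detectable growth.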

[3] = system: Mycobacterium intracellulare; assay: Antibacterial activity against Mycobacterium intracellular ATCC 23068 by alamar blue method; format: functional, organism-based
Outline: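 Modified Alamar blue method (Franzblau). Samples in DMSO serially diluted in 0.9% saline, in duplicate, final concentrations starting at 20 μg/mL. Inoculum adjusted to 0.5 McFarland, then diluted in Middlebrook 7H9 with OADC enrichment plus 5% Alamar blue. Fluorescence read (ex 544/em 590 nm) before and after incubation. IC50 from percent growth versus concentration. MIC is no detectable growth.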

[4] = Cytotoxicity against african green monkey Vero cell after 48 hrs by neutral red uptake assay; format: cell-based; conditions: chlorocebus sabaeus, Vero cells; read-out: TC50
Outline: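 VERO kidney fibroblasts seeded at 25,000 cells/well and incubated 24 h. Compounds added, highest concentration 10 μg/mL, then 48 h further incubation. Viable cells measured by neutral red assay. IC50 taken from growth-inhibition dose curves. Doxorubicin as positive control, DMSO as vehicle control.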

Candida albicans = assay: Antifungal activity against Candida albicans ATCC 90028 by NCCLS method; format: functional, organism-based
Outline: (§2)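 Modified NCCLS microdilution for fungi. Samples in DMSO serially diluted with 0.9% saline, in duplicate, final concentrations from 20 μg/mL down. Inocula matched to 0.5 McFarland (630 nm) and diluted in Sabouraud dextrose broth. Growth, solvent and medium controls included. OD 530 nm read before and after incubation. IC50 from percent growth curve. MIC is no detectable growth. MFC is lowest concentration killing the organism.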

Aspergillus fumigatus = assay: Antifungal activity against Aspergillus fumigatus ATCC 204305 by NCCLS method; format: functional, organism-based; outline: as §2
Cryptococcus neoformans = assay: Antifungal activity against Cryptococcus neoformans ATCC 90113 by NCCLS method; format: functional, organism-based; outline: as §2

| Compound | IC50 (Staphylococcus aureus [1]) | MBC (Staphylococcus aureus [1]) | MIC (Staphylococcus aureus [1]) | IC50 (Staphylococcus aureus [2]) | MBC (Staphylococcus aureus [2]) | MIC (Staphylococcus aureus [2]) | IC50 (Escherichia coli) | MBC (Escherichia coli) | MIC (Escherichia coli) | IC50 [3] | MBC [3] | MIC [3] | CC50 at 48 h [4] | MFC (Aspergillus fumigatus) | MIC (Aspergillus fumigatus) | further results |
| --- | --- | --- | --- | --- | --- | --- | --- | --- | --- | --- | --- | --- | --- | --- | --- | --- |
| C[n+]1cccc(N(CCCCCC2CCCCC2)c2ccccc2C(F)(F)F)c1.[I-] | 0.3 µg/mL | 10 µg/mL | 0.3 µg/mL | 0.6 µg/mL | 5 µg/mL | 1.3 µg/mL | 9.1 µg/mL | > 20 µg/mL | > 20 µg/mL | 1.2 µg/mL | 2.5 µg/mL | 3.5 µg/mL |  |  |  |  |
| O=C(O)c1cn(C2CC2)c2cc(N3CCNCC3)c(F)cc2c1=O [CIPROFLOXACIN] |  | 0.5 µg/mL (≈ 1.51 µM) | 0.3 µg/mL (≈ 0.905 µM) |  | 0.5 µg/mL (≈ 1.51 µM) | 0.3 µg/mL (≈ 0.905 µM) | 0.005 µg/mL (≈ 0.0151 µM) | 0.6 µg/mL (≈ 1.81 µM) | 0.3 µg/mL (≈ 0.905 µM) |  | > 20 µg/mL | 0.5 µg/mL (≈ 1.51 µM) |  |  |  |  |
| Cc1cccc(N(CCCCCC2CCCCC2)c2ccc[n+](C)c2)c1.[I-] | 0.7 µg/mL | 5 µg/mL | 1.3 µg/mL | 1.2 µg/mL | 5 µg/mL | 2.5 µg/mL | 7.7 µg/mL | > 20 µg/mL | > 20 µg/mL | 1.1 µg/mL | 5 µg/mL | 1.3 µg/mL |  |  |  |  |
| C[n+]1cccc(N(CCCCCC2CCCCC2)c2cccc(C(F)(F)F)c2)c1.[I-] |  |  |  | 1.5 µg/mL | 5 µg/mL | 2.5 µg/mL | 4.5 µg/mL | > 20 µg/mL | > 20 µg/mL | 2 µg/mL | 2.5 µg/mL | 2.5 µg/mL |  |  |  |  |
| C[n+]1cccc(N(CCCCCC2CCCCC2)c2ccccc2)c1.[I-] | 0.7 µg/mL | 10 µg/mL | 1.3 µg/mL | 3.4 µg/mL | 20 µg/mL | 10 µg/mL | 7.6 µg/mL | > 20 µg/mL | > 20 µg/mL | 2.1 µg/mL | 2.5 µg/mL | 2.5 µg/mL | > 10 µg/mL | > 20 µg/mL | > 20 µg/mL | MFC (Candida albicans): > 20 µg/mL; IC50 (Aspergillus fumigatus): 20 µg/mL |
| C[C@@H]1[C@H](O)[C@@H](C)/C=C/C=C/C=C/C=C/C=C/C=C/C=C/[C@H](O[C@@H]2O[C@H](C)[C@@H](O)[C@H](N)[C@@H]2O)C[C@@H]2O[C@](O)(C[C@@H](O)C[C@@H](O)[C@H](O)CC[C@@H](O)C[C@@H](O)CC(=O)O[C@H]1C)C[C@H](O)[C@H]2C(=O)O [AMPHOTERICIN B] |  |  |  |  |  |  |  |  |  |  |  |  |  | 5 µg/mL (≈ 5.41 µM) | 1.3 µg/mL (≈ 1.41 µM) | MFC (Cryptococcus neoformans): 0.63 µg/mL (≈ 0.682 µM); MIC (Cryptococcus neoformans): 0.63 µg/mL (≈ 0.682 µM) |
| C[n+]1cccc(N(CCCCCC2CCCCC2)c2ccc(C(F)(F)F)cc2)c1.[I-] |  |  |  | 0.9 µg/mL | 2.5 µg/mL | 2.5 µg/mL | 3.5 µg/mL | 20 µg/mL | 20 µg/mL | 1 µg/mL | 1.3 µg/mL | 1.3 µg/mL | > 10 µg/mL | 5 µg/mL | 2.5 µg/mL |  |
| COc1ccccc1N(CCCCCC1CCCCC1)c1ccc[n+](C)c1.[I-] | 0.4 µg/mL | 20 µg/mL | 0.6 µg/mL | 1.2 µg/mL | 20 µg/mL | 5 µg/mL | 14 µg/mL | > 20 µg/mL | > 20 µg/mL | 1.9 µg/mL | 2.5 µg/mL | 2.5 µg/mL |  |  |  |  |
| C[n+]1cccc(N(CCCCCC2CCCCC2)c2ccccc2Cl)c1.[I-] | 0.3 µg/mL | 10 µg/mL | 0.6 µg/mL | 1.1 µg/mL | 10 µg/mL | 2.5 µg/mL | 7.6 µg/mL | > 20 µg/mL | > 20 µg/mL | 2.1 µg/mL | 5 µg/mL | 2.5 µg/mL |  | > 20 µg/mL | > 20 µg/mL |  |
| C[n+]1cccc(N(CCCCCC2CCCCC2)c2ccc(Cl)cc2)c1.[I-] | 1.5 µg/mL |  | 3.1 µg/mL |  |  |  |  |  |  | 1 µg/mL |  | 1.6 µg/mL | > 10 µg/mL | > 20 µg/mL | 1.6 µg/mL | MFC (Candida albicans): > 20 µg/mL |
| Cc1ccccc1N(CCCCCC1CCCCC1)c1ccc[n+](C)c1.[I-] | 0.3 µg/mL | 10 µg/mL | 0.6 µg/mL | 1 µg/mL | 10 µg/mL | 2.5 µg/mL | 9.4 µg/mL | > 20 µg/mL | > 20 µg/mL | 1.6 µg/mL | 2.5 µg/mL | 2.5 µg/mL |  |  |  |  |
| CCc1ccc(N(CCCCCC2CCCCC2)c2ccc[n+](C)c2)cc1.[I-] | 0.2 µg/mL | 5 µg/mL | 3 µg/mL | 0.7 µg/mL | 2.5 µg/mL | 1.3 µg/mL | 4 µg/mL | 20 µg/mL | 20 µg/mL | 0.6 µg/mL | 5 µg/mL | 1.3 µg/mL |  |  |  |  |
| C[n+]1c2ccccc2cc2[nH]c3ccccc3c21.[I-] [CRYPTOLEPTINE IODIDE] | 10 µg/mL |  |  | 20 µg/mL |  |  |  |  |  |  |  |  | 3.2 µg/mL |  |  | MIC (Candida albicans): > 250 µg/mL; MIC (Cryptococcus neoformans): 12.5 µg/mL |
| Cc1ccc(N(CCCCCC2CCCCC2)c2ccc[n+](C)c2)cc1.[I-] |  |  |  | 1 µg/mL | 2.5 µg/mL | 2.5 µg/mL | 4.5 µg/mL | > 20 µg/mL | 20 µg/mL | 1.5 µg/mL | 2.5 µg/mL | 2.5 µg/mL | > 10 µg/mL | 5 µg/mL | 5 µg/mL |  |
| CSc1ccc(N(CCCCCC2CCCCC2)c2ccc[n+](C)c2)cc1.[I-] | 0.3 µg/mL | 5 µg/mL | 0.6 µg/mL | 1 µg/mL | 2.5 µg/mL | 2.5 µg/mL | 5.2 µg/mL | 20 µg/mL | 20 µg/mL | 1 µg/mL | 5 µg/mL | 1.3 µg/mL | > 10 µg/mL | 10 µg/mL | 10 µg/mL |  |
| C[n+]1cccc(N(CCCCCC2CCCCC2)c2cccc(Cl)c2)c1.[I-] | 0.34 µg/mL | 5 µg/mL | 0.63 µg/mL | 1.3 µg/mL | 5 µg/mL | 2.5 µg/mL | 6.5 µg/mL | > 20 µg/mL | > 20 µg/mL | 2.1 µg/mL | 5 µg/mL | 2.5 µg/mL | > 10 µg/mL | 20 µg/mL | 20 µg/mL | IC50 (Cryptococcus neoformans): 0.72 µg/mL; IC50 (Aspergillus fumigatus): 12 µg/mL |
